# Test results from PMC6106105 (Journal of the Endocrine Society, 2018).
# Like-named read-outs stand apart in the source and are kept apart here. Numbered stars: 1 amine (or outer) side, 2 acyl side, 3 side chain; on linkers, the order of the positions; unused ones are H or OH. Square brackets hold non-standard residues; d marks the D form. Side chains are listed from the residue outwards. Peptide text beside a SMILES is read from it. * marks the point of attachment. Ethylenediamine = C(CN[*:2])N[*:1]; Hyp = O=C(O)[C@@H]1C[C@@H](O)CN1; Phg = N[C@H](C(=O)O)c1ccccc1; CO = O=C([*:1])[*:2]; Bn = c1ccc(C*)cc1
# Legend:
# rat Sstr2A [1] = target: T1, rat Sstr2A (Rattus norvegicus, UniProt P30680); format: cell-based; conditions: for Emax: read-out: cAMP Emax
# T1 sequence (P30680 whole entry): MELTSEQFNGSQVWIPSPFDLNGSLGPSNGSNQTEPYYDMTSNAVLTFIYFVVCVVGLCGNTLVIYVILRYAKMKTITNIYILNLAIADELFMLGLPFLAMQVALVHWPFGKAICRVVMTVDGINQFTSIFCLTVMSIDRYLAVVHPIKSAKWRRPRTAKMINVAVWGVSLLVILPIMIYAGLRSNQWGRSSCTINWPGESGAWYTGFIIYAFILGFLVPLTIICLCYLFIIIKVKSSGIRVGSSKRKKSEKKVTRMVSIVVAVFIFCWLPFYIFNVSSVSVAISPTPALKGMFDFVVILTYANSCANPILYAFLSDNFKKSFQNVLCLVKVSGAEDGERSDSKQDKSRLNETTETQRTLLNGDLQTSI
# rat Sstr2A [2] = target: T1, rat Sstr2A; test: Sstr2A receptor internalization, cell surface ELISA in GH12C1-Sstr2A cells; format: cell-based; conditions: for Emax: read-out: Internalization Emax
# rat Sstr2A [3] = target: T1, rat Sstr2A; test: Membrane potential; format: cell-based; conditions: read-out: Hyperpolarization Emax
# GH4C1 cells = test: Membrane potential; format: cell-based, rat; conditions: for hyperpolarization response (agonist, in words): 100 nM (Fig. 3A)
# How it was run: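 Rat GH4C1 cells grown in F12 with 12.5% horse serum and 2.5% FBS, plated 150,000/well on poly-D-ornithine. Loaded 30 min with FLIPR Membrane Potential blue dye in HEPES-buffered saline, pH 7.4, then equilibrated 15 min at 37°C. After 30 s baseline, agonist was added and fluorescence read for 180 s (ex 530/em 565 nm). Output was F1/F0 minus control trace, averaged over three wells.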
Molecule,Emax (rat Sstr2A [1]) [%],Emax (rat Sstr2A [2]) [%],Emax at 0.1 µM (rat Sstr2A [3]) [%],"hyperpolarization response (agonist, in words) (GH4C1 cells)",also measured
"C[C@@H](O)[C@@H]1NC(=O)[C@H](CCCCN)NC(=O)[C@@H](Cc2c[nH]c3ccccc23)NC(=O)[C@H](Cc2ccccc2)NC(=O)[C@@H](NC(=O)[C@H](N)Cc2ccccc2)CSSC[C@@H](C(=O)N[C@H](CO)[C@@H](C)O)NC1=O [Octreotide, octreotide]",100,100,107,equivalent to that of SS14,–
"NCCCC[C@@H]1NC(=O)[C@@H](Cc2c[nH]c3ccccc23)NC(=O)[C@H](c2ccccc2)NC(=O)[C@@H]2C[C@@H](OC(=O)NCCN)CN2C(=O)[C@H](Cc2ccccc2)NC(=O)[C@H](Cc2ccc(OCc3ccccc3)cc2)NC1=O [SOM230, pasireotide diaspartate] (cyclo([Hyp]([CO-Ethylenediamine])[Phg][dW]KY(Bn)F); ring closure inferred)",100,5,–,–,"EC50 (rat Sstr2A [1]): 58 ± 7 nM; Kd (rat Sstr2A [2]): 243 ± 63 nM; shift in SS14 potency for receptor internalization after SOM230 pretreatment (Schild-plot analysis) (rat Sstr2A [2]; SOM230 2 µM, 5-minute pretreatment, kept present throughout): 8.7 fold; Emax at 1 µM (rat Sstr2A [3]): 5%"
"C[C@H](N)C(=O)NCC(=O)N[C@H]1CSSC[C@@H](C(=O)O)NC(=O)[C@H](CO)NC(=O)[C@H]([C@@H](C)O)NC(=O)[C@H](Cc2ccccc2)NC(=O)[C@H]([C@@H](C)O)NC(=O)[C@H](CCCCN)NC(=O)[C@H](Cc2c[nH]c3ccccc23)NC(=O)[C@H](Cc2ccccc2)NC(=O)[C@H](Cc2ccccc2)NC(=O)[C@H](CC(N)=O)NC(=O)[C@H](CCCCN)NC1=O [SS14, Somatostatin]",100,100,100,–,–
"Des-AA^1,2,5-[DTrp^8,IAmp^9,^125ITyr^11]-Cbm-SRIF [Rivier #27]",–,–,–,largely ineffective,–
H-p-Chloro-Phe-D-Cys-β-(3-pyridyl)-Ala-D-Trp-Lys-tBu-Gly-Cys-2-Nal-NH2 trifluoroacetate salt [PRL-2915],–,–,–,–,"effect on hyperpolarization response produced by SS14 (GH4C1 cells; PRL-2915 (1 µM), SS14 (1 µM), 15 minutes pretreatment): eliminated most of the hyperpolarization response"
